Square brackets hold non-standard residues; d marks the D form. Peptide text beside a SMILES is read from it. Hyp = O=C(O)[C@@H]1C[C@@H](O)CN1; Ahx = NCCCCCC(=O)O
Key:
[1] = target: T1, von Hippel-Lindau disease tumor suppressor/Bromodomain-containing protein 4 (Homo sapiens) (UniProt O60885+P40337); test: PROTAC activity at VHL/BDR4 ET domain in human MCF7 cells assessed as degradation by measuring fold change in remaining BRD4 level at 10 uM incubated for 6 hrs by immunoblotting analysis (reference value: […]); format: cell-based
T1 sequence (P40337 whole entry, looked up, other chains not shown, the tested form may be a part): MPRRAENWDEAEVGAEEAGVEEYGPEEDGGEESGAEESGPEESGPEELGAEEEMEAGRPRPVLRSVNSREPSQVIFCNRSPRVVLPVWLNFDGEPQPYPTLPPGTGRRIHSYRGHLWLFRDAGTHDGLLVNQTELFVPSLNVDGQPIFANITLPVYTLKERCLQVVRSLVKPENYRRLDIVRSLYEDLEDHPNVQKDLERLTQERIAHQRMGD

[2] = target: T1, von Hippel-Lindau disease tumor suppressor/Bromodomain-containing protein 4 (Homo sapiens); test: PROTAC activity at VHL/BDR4 ET domain in human MCF7 cells assessed as degradation by measuring fold change in remaining BRD4 level at 10 uM incubated for 24 hrs in presence of MG132 by immunoblotting analysis (reference value: […]); format: cell-based
[3] = target: T1, von Hippel-Lindau disease tumor suppressor/Bromodomain-containing protein 4 (Homo sapiens); test: PROTAC activity at VHL/His-tagged BDR4 ET domain (1 to 470 residues) (unknown origin) transfected in MCF7 cells assessed as degradation by measuring fold change in remaining BRD4 level at 5 uM incubated for 24 hrs by immunoblotting analysis (reference value: […]); format: cell-based
[4] = target: T1, von Hippel-Lindau disease tumor suppressor/Bromodomain-containing protein 4 (Homo sapiens); test: PROTAC activity at VHL/His-tagged BDR4 ET domain (1 to 470 residues) (unknown origin) transfected in MCF7 cells assessed as degradation by measuring fold change in remaining BRD4 level at 10 uM incubated for 24 hrs by immunoblotting analysis (reference value: […]); format: cell-based
[5] = target: T1, von Hippel-Lindau disease tumor suppressor/Bromodomain-containing protein 4 (Homo sapiens); test: PROTAC activity at VHL/His-tagged BDR4 ET domain (471 to 730 residues) (unknown origin) transfected in MCF7 cells assessed as degradation by measuring fold change in remaining BRD4 level at 5 uM incubated for 24 hrs by immunoblotting analysis (reference value: […]); format: cell-based
[6] = target: T1, von Hippel-Lindau disease tumor suppressor/Bromodomain-containing protein 4 (Homo sapiens); test: PROTAC activity at VHL/His-tagged BDR4 ET domain (1047 to 1362 residues) (unknown origin) transfected in MCF7 cells assessed as degradation by measuring fold change in remaining BRD4 level at 5 uM incubated for 24 hrs by immunoblotting analysis (reference value: […]); format: cell-based
MDA-MB-231 = test: Cytotoxicity against human MDA-MB-231 cells incubated for 1 week by CellTiter 96 Aqueous One Solution based assay; format: functional, cell-based; settings: MDA-MB-231, 168 h
Method in brief: (§1)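 Cells grown in RPMI-1640 (T47D, BT549) or DMEM (MDA-MB-231) with 10% FBS, 37 °C, 5% CO2. Seeded 2 × 10^3/well, exposed to a gradient concentration of peptide for 1 week. MTS-type reagent added 20 μL per 100 μL medium, 1 h at 37 °C, absorbance read at 490 nm. EC50 derived from the concentration–response curve.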

BT-549 = test: Cytotoxicity against human BT-549 cells incubated for 1 week by CellTiter 96 Aqueous One Solution based assay; format: functional, cell-based; settings: BT-549, 168 h; method in brief: as §1

Molecule | fold change (FC) [1] | fold change (FC) [2] | fold change (FC) [3] | fold change (FC) [4] | fold change (FC) [5] | fold change (FC) [6] | EC50 (MDA-MB-231) [µM] | EC50 (BT-549) [µM]
CC[C@H](C)[C@H](NC(=O)[C@H](Cc1ccc(O)cc1)NC(=O)[C@@H]1C[C@@H](O)CN1C(=O)[C@H](C)NC(=O)[C@@H](NC(=O)CCCCCNC(=O)[C@H](CCC(=O)O)NC(=O)CNC(=O)[C@H](CS)NC(=O)[C@H](CCCCN)NC(=O)[C@H](Cc1ccccc1)NC(=O)[C@H](CCCCN)NC(=O)[C@H](CCC(N)=O)NC(=O)[C@H](CC(N)=O)NC(=O)[C@H](CCCNC(=N)N)NC(=O)[C@H](CCCNC(=N)N)NC(=O)[C@H](CCCNC(=N)N)NC(=O)[C@H](CCCNC(=N)N)NC(=O)[C@H](CCC(N)=O)NC(=O)[C@H](CCCNC(=N)N)NC(=O)[C@H](CCCNC(=N)N)NC(=O)[C@H](CCCCN)NC(=O)[C@H](CCCCN)NC(=O)[C@H](CCCNC(=N)N)NC(=O)CNC(=O)[C@@H](N)Cc1ccc(O)cc1)[C@@H](C)CC)C(=O)O (H-YGRKKRRQRRRRNQKFKCGE[Ahx]IA[Hyp]YI-OH) | 0.72 | 0.96 | 1.09 | 1.11 | 0.8 | 1.09 |  | 
H-YGRKKRRQRRRRNQKFKCGE-OH |  |  |  |  |  |  | 4.68 | 32.3

— ChEMBL document CHEMBL5543129, “Peptide Inhibitor Targeting the Extraterminal Domain in BRD4 Potently Suppresses Breast Cancer Both In Vitro and In Vivo” (J Med Chem, 2024)
